The results in this text go back to ChEMBL document CHEMBL2057133, “A 20S combined with a 22R configuration markedly increases both in vivo and in vitro biological activity of 1α,25-dihydroxy-22-methyl-2-methylene-19-norvitamin D3” (J Med Chem, 2012).

pEC50, pKi: −log10 of the molar value. Activity calls are given as the source filed them. The rule behind the calls is not given here.

The target of experiment [1] is T1, Vitamin D3 receptor (Rattus norvegicus, UniProt P13053).
T1 sequence (P13053 whole entry): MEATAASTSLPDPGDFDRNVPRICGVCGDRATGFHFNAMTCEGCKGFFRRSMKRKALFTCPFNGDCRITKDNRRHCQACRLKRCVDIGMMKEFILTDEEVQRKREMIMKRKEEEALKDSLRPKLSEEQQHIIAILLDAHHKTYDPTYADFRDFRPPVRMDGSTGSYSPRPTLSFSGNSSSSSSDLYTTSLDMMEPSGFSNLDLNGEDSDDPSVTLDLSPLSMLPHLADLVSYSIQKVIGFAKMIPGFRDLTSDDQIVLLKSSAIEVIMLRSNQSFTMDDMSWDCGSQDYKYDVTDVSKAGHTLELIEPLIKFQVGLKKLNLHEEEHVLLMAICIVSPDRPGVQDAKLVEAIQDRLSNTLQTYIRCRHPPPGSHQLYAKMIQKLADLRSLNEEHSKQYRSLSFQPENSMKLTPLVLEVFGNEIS
Put plainly: Displacement of [3H]-1alpha,25(OH)2D3 from recombinant rat VDR after overnight incubation by scintillation counting. The procedure, abridged: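 Competition assay using full-length recombinant rat VDR with radiolabeled 1α,25-(OH)2D3 at 1 nM. Ki was derived from dose-response curves using a Kd of 0.2 nM. Run in duplicate on two separate occasions.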
On the technique in general: Displacement assays read how much labelled ligand stays bound in the presence of the test substance.

Experiment [2] has as its system HL-60. Nature of the experiment: Induction of human HL60 cell differentiation after 4 days by NBT reduction assay. As to conditions: HL-60, 96 h, read-out: ED50 (the source's name). The format is functional.
The test system of experiment [3] is Rattus norvegicus. Put plainly: Calcium mobilization in vitamin-D deficient weanling Sprague-Dawley rat bone assessed as increase in serum calcium level at 32 to 35100 pmol, ip administered every 24 hrs for 4 consecutive days measured 24 hrs post last dose relative to vehicle treated control. The format is functional, organism-based. The method, boiled down:
(§1)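 Male weanling Sprague-Dawley rats were fed Diet 11 (0.47% Ca) + AEK oil for 1 week, then 0.02% Ca + AEK oil for 3 weeks, then 0.47% Ca for 1 week, then 0.02% Ca for 2 weeks. Dosing began in the last week on 0.02% Ca: four daily intraperitoneal doses. Serum calcium was measured in neck blood 24 h after the last dose and expressed as the difference from vehicle controls. Mean ± SEM of 6 values.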
In general terms: Calcium flux is commonly read through the fluorescence of an indicator in the cells.

For experiment [4], the target named is T2, Vitamin D3 receptor (Rattus norvegicus) (UniProt P13053).
T2 sequence (whole entry): T1 sequence (P13053 whole entry)
Put plainly: Activation of VDR-mediated 24-hydroxylase transcription in rat osteosarcoma cells after 16 hrs by luciferase reporter gene assay.

The test system of experiment [5] is Rattus norvegicus. Put plainly: Calcium mobilization in vitamin-D deficient weanling Sprague-Dawley rat intestine assessed as increase in serosal/mucosal calcium level at 32 to 35100 pmol, ip administered every 24 hrs for 4 consecutive days measured 24 hrs post last dose by everted gut sac method relative to vehicle treated control. Type of experiment: functional, organism-based.

In experiment [6] the test system is HL-60. Put plainly: Ratio of 1alpha,25-(OH)2D3 ED50 to compound ED50 for induction of human HL60 cell differentiation. The format is functional. The method, boiled down:
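HL-60 promyelocyte differentiation to monocytes was scored as the percentage of cells reducing nitro blue tetrazolium. ED50 is the concentration giving 50% maturation, from dose-response curves; the experiment was done twice in duplicate. The ratio is the average of 1α,25-(OH)2D3 ED50 over analogue ED50.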

Experiment [7] relates to Rattus norvegicus. Nature of the experiment: Calcium mobilization in vitamin-D deficient weanling Sprague-Dawley rat bone assessed as increase in serum calcium level at 32 to 70200 pmol, ip administered every 24 hrs for 4 consecutive days measured 24 hrs post last dose relative to vehicle treated control. The format is functional, organism-based. The method, boiled down: as §1

In experiment [8] the test system is Rattus norvegicus. Nature of the experiment: Calcium mobilization in vitamin-D deficient weanling Sprague-Dawley rat intestine assessed as increase in serosal/mucosal calcium level at 32 to 7020 pmol, ip administered every 24 hrs for 4 consecutive days measured 24 hrs post last dose by everted gut sac method relative to vehicle treated control. The format is functional, organism-based.

The subject of experiment [9] is Rattus norvegicus. Nature of the experiment: Calcium mobilization in vitamin-D deficient weanling Sprague-Dawley rat bone assessed as increase in serum calcium level at 32 to 2340 pmol, ip administered every 24 hrs for 4 consecutive days measured 24 hrs post last dose relative to vehicle treated control. The format is functional, organism-based. The method, boiled down: as §1

Experiment [10] concerns Rattus norvegicus. Nature of the experiment: Calcium mobilization in vitamin-D deficient weanling Sprague-Dawley rat intestine assessed as increase in serosal/mucosal calcium level at 32 to 2340 pmol, ip administered every 24 hrs for 4 consecutive days measured 24 hrs post last dose by everted gut sac method relative to vehicle treated control. Type of experiment: functional, organism-based.

On to `C=C1[C@H](O)CC(=C/C=C2\CCC[C@]3(C)[C@@H]([C@H](C)C(C)(C)CCC(C)(C)O)CC[C@@H]23)C[C@H]1O`, for which the pKi in [1] was 10.70. For the same molecule, the pEC50 in experiment [2] is 9.05. Moreover, the outcome in experiment [3] and in experiment [5] was inactive. The molecule also came in with an ED50 in experiment [4] of 30 pM. Besides, the “Ratio ED50” value in experiment [6] came to 2.2.
Turning to `C=C1[C@H](O)CC(=C/C=C2\CCC[C@]3(C)[C@@H]([C@@H](C)CCCC(C)(C)O)CC[C@@H]23)C[C@H]1O` [DP001], the pEC50 in experiment [2] is 10.10. For the same molecule, in [4], the ED50 is 7 pM. The “Ratio ED50” value in experiment [6] is reported as 25.
Regarding `C=C1[C@H](O)CC(=C/C=C2\CCC[C@]3(C)[C@@H]([C@H](C)[C@@H](C)CCC(C)(C)O)CC[C@@H]23)C[C@H]1O`, in experiment [1], the pKi is 10.00. In addition, the pEC50 in [2] is 9.05. Moreover, the result in experiment [3] and in experiment [5] was inactive. The molecule further showed an ED50 in experiment [4] of 200 pM. Moreover, in experiment [6], the “Ratio ED50” value is listed as 2.2.
For `C=C1/C(=C\C=C2/CCC[C@]3(C)[C@@H]([C@H](C)CCCC(C)(C)O)CC[C@@H]23)C[C@@H](O)C[C@@H]1O`, the outcome in [7] and in [8] was Active.
`C=C1[C@H](O)CC(=C/C=C2\CCC[C@]3(C)[C@@H]([C@@H](C)[C@H](C)CCC(C)(C)O)CC[C@@H]23)C[C@H]1O`: the pKi in [1] is 10.40. The pEC50 in [2] is 10.70. In [4], this molecule came in with an ED50 of 7 pM. Further, the “Ratio ED50” value in experiment [6] stood at 100. For the same molecule, the result in [9] and in experiment [10] was Active.
For `C=C1[C@H](O)CC(=C/C=C2\CCC[C@]3(C)[C@@H]([C@H](C)[C@H](C)CCC(C)(C)O)CC[C@@H]23)C[C@H]1O`, the pKi in experiment [1] was 9.70. Also, the pEC50 in [2] is 8.00. Also, the result in [3] and in [5] was Active. The molecule also registered an ED50 in [4] of 5000 pM. For the same molecule, the “Ratio ED50” value in experiment [6] is 0.2.
With `C=C1[C@H](O)CC(=C/C=C2\CCC[C@]3(C)[C@@H]([C@@H](C)[C@@H](C)CCC(C)(C)O)CC[C@@H]23)C[C@H]1O`, the pKi in experiment [1] is 8.00. The pEC50 in experiment [2] is 7.70. Also, the outcome in [3] and in experiment [5] was Active. In addition, the ED50 in experiment [4] was determined as 4000 pM. In addition, the “Ratio ED50” value in experiment [6] came to 0.1.
Turning to `C=C1[C@H](O)CC(=C/C=C2\CCC[C@]3(C)[C@@H]([C@@H](C)C(C)(C)CCC(C)(C)O)CC[C@@H]23)C[C@H]1O`, the pKi in experiment [1] is 10.22. The pEC50 in [2] was 9.00. Moreover, the outcome in experiment [3] and in [5] was inactive. The molecule also registered an ED50 in [4] of 600 pM. The “Ratio ED50” value in experiment [6] came out at 2.

The term pKi denotes the negative decadic logarithm of the Ki, by convention in mol/L.
